The results in this text go back to ChEMBL document CHEMBL2424598, “Identification and optimization of pteridinone Toll-like receptor 7 (TLR7) agonists for the oral treatment of viral hepatitis” (J Med Chem, 2013).

Usually EC50 stands for the concentration that produces a half-maximal response. What is called half-life is the time needed for the level to fall by half in the phase considered. As a reminder, the Cmax is the peak of the concentration-time curve. The bioavailability is the share of a dose that reaches the circulation, judged against a reference dose that is usually intravenous.

One data set has as its target T1, Toll-like receptor 7 (Homo sapiens, UniProt Q9NYK1).
T1 sequence (Q9NYK1 whole entry): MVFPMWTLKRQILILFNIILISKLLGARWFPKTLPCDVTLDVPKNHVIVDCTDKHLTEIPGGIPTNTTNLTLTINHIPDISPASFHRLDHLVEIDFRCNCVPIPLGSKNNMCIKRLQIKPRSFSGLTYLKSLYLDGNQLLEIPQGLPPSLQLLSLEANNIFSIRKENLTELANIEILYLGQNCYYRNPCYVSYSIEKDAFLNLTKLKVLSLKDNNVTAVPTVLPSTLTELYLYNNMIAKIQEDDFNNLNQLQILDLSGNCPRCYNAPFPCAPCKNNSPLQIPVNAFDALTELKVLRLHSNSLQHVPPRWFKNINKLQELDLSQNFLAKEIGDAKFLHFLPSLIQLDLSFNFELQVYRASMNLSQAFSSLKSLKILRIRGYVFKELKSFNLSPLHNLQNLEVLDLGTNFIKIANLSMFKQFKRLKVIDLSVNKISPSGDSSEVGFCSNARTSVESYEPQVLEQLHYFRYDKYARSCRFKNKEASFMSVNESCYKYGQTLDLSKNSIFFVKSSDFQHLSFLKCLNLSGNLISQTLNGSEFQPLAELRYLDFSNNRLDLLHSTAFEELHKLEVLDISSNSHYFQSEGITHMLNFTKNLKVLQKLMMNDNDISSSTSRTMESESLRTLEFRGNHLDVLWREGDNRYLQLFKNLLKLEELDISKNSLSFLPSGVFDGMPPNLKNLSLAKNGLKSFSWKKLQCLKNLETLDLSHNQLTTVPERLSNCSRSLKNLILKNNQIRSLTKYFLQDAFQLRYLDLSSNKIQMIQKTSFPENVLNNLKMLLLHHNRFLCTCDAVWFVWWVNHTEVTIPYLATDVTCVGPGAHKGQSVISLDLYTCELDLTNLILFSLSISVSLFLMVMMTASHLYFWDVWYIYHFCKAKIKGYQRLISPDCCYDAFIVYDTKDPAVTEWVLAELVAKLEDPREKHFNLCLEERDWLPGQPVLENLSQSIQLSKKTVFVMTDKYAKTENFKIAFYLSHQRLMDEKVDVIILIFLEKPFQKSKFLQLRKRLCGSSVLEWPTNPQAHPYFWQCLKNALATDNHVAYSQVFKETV
In words: Agonist activity at human TLR7 expressed in HEK293 cells by reporter based assay. Type of data set: cell-based. Put shortly: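 HEK293 reporter cell lines, each expressing a single human TLR, with compound titrated up to 100 μM. EC50 taken for TLR7 and TLR8 activation.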

Data set [1] has as its target T2, Toll-like receptor 7 (Homo sapiens) (UniProt Q9NYK1).
T2 sequence (whole entry): T1 sequence (Q9NYK1 whole entry)
In words: Agonist activity at TLR7-mediated IFNalpha production in human PBMC assessed as minimum concentration of compound necessary to generate >3 fold of cytokine levels relative to control. Put shortly: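 Cryopreserved PBMCs from leukapheresis of a single healthy human donor, chosen as a consistent, robust responder to TLR7 agonist stimulation. Cells were incubated with compound for 24 h over an eight-point concentration range. Secreted IFN-α was measured to build dose-response curves. MEC was taken as the lowest concentration giving cytokine levels ≥3-fold over untreated control cultures.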

Data set [2] can be described thus: Half life in rat liver microsomes. The format is ADME, Microsome. On the technique in general: Liver microsomes are vesicles of endoplasmic reticulum, rich in cytochrome P450 enzymes.
Data set [3] in a line: Cmax in cynomolgus monkey at 0.1 mg/kg, po. The format is ADME, organism-based, Macaca fascicularis. On the set-up: dose 0.1 mg/kg, route oral. To be noted: in vivo. Put shortly:
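Male cynomolgus monkeys, n = 3 per group, received a 30 min iv infusion or an oral dose. Compound was measured in serum (limit of quantitation 0.04 ng/mL), and Cmax is reported as the group mean.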

The nature of data set [4]: Oral bioavailability in cynomolgus monkey at 0.3 mg/kg. To be noted: in vivo. The format is ADME, organism-based, Macaca fascicularis. Put shortly:
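Healthy male cynomolgus monkeys, n = 3, received a 30 min iv infusion at 0.1 mg/kg or an oral dose at 0.3 mg/kg. The oral formulation was water at pH 3.1 (HCl). Plasma PK parameters (CL, Vss, F) are reported as mean ± SD.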

The test system of another data set is Cynomolgus monkey. In words: Agonist activity at […] in po dosed cynomolgus monkey assessed as increase of serum IFNalpha level after 1 to 24 hrs by ELISA. The format is functional, organism-based. To be noted: Macaca fascicularis. Put shortly:
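Healthy male cynomolgus monkeys, n = 3 per group, dosed either by 30 min iv infusion or orally. Serum was sampled predose and at 1, 2, 4, 8, 12 and 24 h postdose. IFN-α was measured by species-specific ELISA (limit of detection 130 pg/mL) and reported as mean peak serum level ± SD.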
Background: ELISA stands for enzyme-linked immunosorbent assay.

Regarding `CCCCOc1nc(N)c2c(n1)N(Cc1cccc(CN3CCCC3)c1)CC(=O)N2` [VESATOLIMOD], at Toll-like receptor 7, the concentration for a half-maximal effect (EC50) stood at 290 nM. The MEC in data set [1] was found to be 3 nM. In data set [2], this molecule registered a half-life of 5.4 min. Besides, in data set [3], the Cmax amounted to 1.6 ng/mL. Moreover, the bioavailability in data set [4] stood at 1.1%. The Activity entry in the data set with Cynomolgus monkey was “Dose-dependent effect”.
